{"source": "ChEMBL document CHEMBL1153988", "about": "(J Med Chem, 2009)", "key": {"Mus musculus [1]": {"system": "Mus musculus", "experiment": "Teratogenic effect in VPA-induced SWV mouse assessed as number of fetuses with neural tube deffects at 336 mg/kg, ip administered on morning of day 8 of gestation", "type": "toxicity, organism-based", "parameters": "dose 336 mg/kg, route intraperitoneal", "conditions": "in vivo", "how_it_was_run": "(§1)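 Inbred SWV mouse strain highly susceptible to VPA-induced neural tube defects. Each dam received a single ip injection on gestation day 8.5, dosed within 1.8-4.2 mmol/kg, against a control of 25% aqueous Cremophor EL. Groups were compared with the control, and with the matched VPA sodium-salt dose, by Fisher's exact test (p < 0.05).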"}, "Mus musculus [2]": {"system": "Mus musculus", "experiment": "Anticonvulsant activity in CF1 albino mouse assessed as protection against scMet-induced seizures at 30 mg/kg, ip after 0.5 hrs", "type": "functional, organism-based", "parameters": "dose 30 mg/kg", "how_it_was_run": "(§2)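 Adult male CF no. 1 albino mice (18-25 g) dosed intraperitoneally with compound suspended in 0.5% methylcellulose (0.01 mL/g). Convulsant challenge given subcutaneously as a 0.85% pentylenetetrazol solution in 0.9% saline. Read-out is animals protected over animals tested, with neurotoxicity scored in parallel.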"}, "Rattus norvegicus [3]": {"system": "Rattus norvegicus", "experiment": "Anticonvulsant activity in po dosed albino Sprague-Dawley rat assessed as protection against maximal electroshock-induced seizures", "type": "functional"}, "Mus musculus [4]": {"system": "Mus musculus", "experiment": "Anticonvulsant activity in CF1 albino mouse assessed as protection against scMet-induced seizures at 100 mg/kg, ip", "type": "functional, organism-based", "parameters": "dose 100 mg/kg", "how_it_was_run": "as §2"}, "Rattus norvegicus [5]": {"system": "Rattus norvegicus", "experiment": "Anticonvulsant activity in po dosed albino Sprague-Dawley rat assessed as protection against scMet-induced seizures", "type": "functional", "how_it_was_run": "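Male Sprague-Dawley albino rats (100-150 g) were dosed orally in 0.5% methylcellulose and tested by MES or by sc pentylenetetrazol (2.82% in 0.9% saline). Doses were varied to give 3-4 points between 0% and 100% protection. ED50 and 95% confidence intervals came from probit analysis.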"}, "Mus musculus [6]": {"system": "Mus musculus", "experiment": "Teratogenic effect in VPA-induced SWV mouse assessed as number of fetuses with neural tube deffects at 671 mg/kg, ip administered on morning of day 8 of gestation", "type": "toxicity, organism-based", "parameters": "dose 671 mg/kg, route intraperitoneal", "conditions": "in vivo", "how_it_was_run": "as §1"}, "Mus musculus [7]": {"system": "Mus musculus", "experiment": "Anticonvulsant activity in CF1 albino mouse assessed as protection against scMet-induced seizures at 50 mg/kg, ip", "type": "functional, organism-based", "parameters": "dose 50 mg/kg", "how_it_was_run": "as §2"}, "Mus musculus [8]": {"system": "Mus musculus", "experiment": "Anticonvulsant activity in CF1 albino mouse assessed as protection against maximal electroshock-induced seizures at 300 mg/kg, ip after 0.5 hrs", "type": "functional, organism-based", "parameters": "dose 300 mg/kg", "how_it_was_run": "(§3)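 Adult male CF no. 1 albino mice (18-25 g). Test compound suspended in 0.5% methylcellulose and given intraperitoneally at 0.01 mL/g body weight. Maximal electroshock challenge at the stated time. Read-out is the number of animals protected over the number tested; neurotoxicity is scored in parallel.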"}, "Mus musculus [9]": {"system": "Mus musculus", "experiment": "Anticonvulsant activity in CF1 albino mouse assessed as protection against maximal electroshock-induced seizures at 30 mg/kg, ip after 0.5 hrs", "type": "functional, organism-based", "parameters": "dose 30 mg/kg", "how_it_was_run": "as §3"}, "Mus musculus [10]": {"system": "Mus musculus", "experiment": "Neurotoxicity in CF1 albino mouse at 300 mg/kg, ip after 4 hrs", "type": "toxicity, organism-based", "parameters": "dose 300 mg/kg, route intraperitoneal", "conditions": "in vivo", "how_it_was_run": "(§4)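 Male CF no. 1 albino mice (18-25 g) received a single ip dose as a suspension in 0.5% methylcellulose. The read-out was the number of animals showing neurotoxicity (minimal motor impairment) over the number tested.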"}, "Mus musculus [11]": {"system": "Mus musculus", "experiment": "Neurotoxicity in CF1 albino mouse at 30 mg/kg, ip after 4 hrs", "type": "toxicity, organism-based", "parameters": "dose 30 mg/kg, route intraperitoneal", "conditions": "in vivo", "how_it_was_run": "as §4"}, "Mus musculus [12]": {"system": "Mus musculus", "experiment": "Teratogenic effect in SWV mouse assessed as resorptions at 336 mg/kg, ip administered on morning of day 8 of gestation", "type": "toxicity, organism-based", "parameters": "dose 336 mg/kg, route intraperitoneal", "conditions": "in vivo", "how_it_was_run": "as §1"}, "Mus musculus [13]": {"system": "Mus musculus", "experiment": "Anticonvulsant activity in CF1 albino mouse assessed as protection against maximal electroshock-induced seizures at 300 mg/kg, ip after 4 hrs", "type": "functional, organism-based", "parameters": "dose 300 mg/kg", "how_it_was_run": "as §3"}, "Rattus norvegicus [14]": {"system": "Rattus norvegicus", "experiment": "Anticonvulsant activity in albino Sprague-Dawley rat assessed as protection against scMet-induced seizures at 25 mg/kg, po", "type": "functional, organism-based", "parameters": "dose 25 mg/kg", "how_it_was_run": "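Oral dosing of male Sprague-Dawley rats (100-150 g) with compound in 0.5% methylcellulose. Convulsant challenge given subcutaneously as a 2.82% pentylenetetrazol solution in 0.9% saline. Groups of about 8 rats per dose. For quantitation, doses spanning 0% to 100% protection were fitted by probit analysis to give ED50 with 95% confidence interval.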"}, "Mus musculus [15]": {"system": "Mus musculus", "experiment": "Teratogenic effect in SWV mouse assessed as number of litters at 336 mg/kg, ip administered on morning of day 8 of gestation", "type": "toxicity, organism-based", "parameters": "dose 336 mg/kg, route intraperitoneal", "conditions": "in vivo", "how_it_was_run": "as §1"}, "Mus musculus [16]": {"system": "Mus musculus", "experiment": "Anticonvulsant activity in CF1 albino mouse assessed as protection against scMet-induced seizures at 30 mg/kg, ip after 4 hrs", "type": "functional, organism-based", "parameters": "dose 30 mg/kg", "how_it_was_run": "as §2"}, "Mus musculus [17]": {"system": "Mus musculus", "experiment": "Anticonvulsant activity in CF1 albino mouse assessed as protection against scMet-induced seizures at 100 mg/kg, ip after 0.5 hrs", "type": "functional, organism-based", "parameters": "dose 100 mg/kg", "how_it_was_run": "as §2"}, "Mus musculus [18]": {"organism": "Mus musculus", "experiment": "Protective index, ratio of TD50 for CF1 albino mouse to ED50 for scMet-induced CF1 albino seizure mouse model", "type": "functional", "how_it_was_run": "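Ratio of TD50 to ED50 (MES or scMet) in male CF no. 1 mice (18-25 g) given ip doses in 0.5% methylcellulose. TD50 comes from minimal motor impairment: the dose was varied until four points lay between no impairment and all animals impaired. Both TD50 and ED50 were derived by probit analysis with 95% confidence intervals.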"}, "Rattus norvegicus [19]": {"system": "Rattus norvegicus", "experiment": "Anticonvulsant activity in albino Sprague-Dawley rat assessed as protection against scMet-induced seizures at 50 mg/kg, po after 4 hrs", "type": "functional", "how_it_was_run": "(§5)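 Male Sprague-Dawley albino rats (100-150 g) were given the compound orally as a suspension in 0.5% methylcellulose. Seizures were induced by subcutaneous pentylenetetrazol, dissolved in 0.9% saline as a 2.82% solution. The read-out was animals protected over animals tested.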"}, "Mus musculus [20]": {"system": "Mus musculus", "experiment": "Teratogenic effect in SWV mouse assessed as resorptions at 671 mg/kg, ip administered on morning of day 8 of gestation", "type": "toxicity, organism-based", "parameters": "dose 671 mg/kg, route intraperitoneal", "conditions": "in vivo", "how_it_was_run": "as §1"}, "Rattus norvegicus [21]": {"system": "Rattus norvegicus", "experiment": "Anticonvulsant activity in albino Sprague-Dawley rat assessed as protection against maximal electroshock-induced seizures at 50 mg/kg, po after 15 mins", "type": "functional", "how_it_was_run": "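Adult male Sprague-Dawley albino rats (100-150 g) dosed orally with compound suspended in 0.5% methylcellulose (0.04 mL per 10 g). Maximal electroshock challenge at the stated time. Protection is scored in 25% steps as the fraction of animals protected, with neurotoxicity recorded in parallel.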"}, "Mus musculus [22]": {"organism": "Mus musculus", "experiment": "Protective index, ratio of TD50 for CF1 albino mouse to ED50 for 44 mA-current-induced CF1 albino mouse seizure model", "type": "functional", "how_it_was_run": "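Protective index is the mouse TD50 (minimal motor impairment) divided by the 6 Hz test ED50 at 32 or 44 mA. Male CF no. 1 mice were dosed ip in 0.5% methylcellulose, and values came from probit analysis.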"}, "Mus musculus [23]": {"system": "Mus musculus", "experiment": "Teratogenic effect in SWV mouse assessed as number of litters at 502 mg/kg, ip administered on morning of day 8 of gestation", "type": "toxicity, organism-based", "parameters": "dose 502 mg/kg, route intraperitoneal", "conditions": "in vivo", "how_it_was_run": "as §1"}, "Mus musculus [24]": {"system": "Mus musculus", "experiment": "Anticonvulsant activity in ip dosed CF1 albino mouse assessed as protection against 32 mA current-induced seizure by 6Hz psychomotor seizure test", "type": "functional", "how_it_was_run": "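In the 6 Hz psychomotor seizure test, male CF no. 1 albino mice (18-25 g) received the compound ip in 0.5% methylcellulose. Stimulation was at 32 or 44 mA. Doses were varied to give 3-4 points between 0% and 100% protection, and ED50 with 95% confidence interval came from probit analysis.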"}, "Rattus norvegicus [25]": {"system": "Rattus norvegicus", "experiment": "Anticonvulsant activity in albino Sprague-Dawley rat assessed as protection against scMet-induced seizures at 50 mg/kg, po after 1 hr", "type": "functional", "how_it_was_run": "as §5"}, "Mus musculus [26]": {"system": "Mus musculus", "experiment": "Teratogenic effect in SWV mouse assessed as live fetuses at 502 mg/kg, ip administered on morning of day 8 of gestation", "type": "toxicity, organism-based", "parameters": "dose 502 mg/kg, route intraperitoneal", "conditions": "in vivo"}, "Mus musculus [27]": {"system": "Mus musculus", "experiment": "Anticonvulsant activity in CF1 albino mouse assessed as protection against scMet-induced seizures at 300 mg/kg, ip after 0.5 hrs", "type": "functional, organism-based", "parameters": "dose 300 mg/kg", "how_it_was_run": "as §2"}}, "note": "Activity calls are given as the source filed them. No cut-off for these calls is given here.", "data": [{"smiles": "CC1(C)C(C)(C)C1(F)C(N)=O", "values": [{"measurement": "Activity", "setting": "Mus musculus [1]", "result": 0}, {"measurement": "Activity", "setting": "Mus musculus [2]", "result": "Non-toxic"}, {"measurement": "ED50", "setting": "Rattus norvegicus [3]", "result": "> 100", "unit": "mg/kg"}, {"measurement": "Activity", "setting": "Mus musculus [4]", "result": "Active"}, {"measurement": "ED50", "setting": "Rattus norvegicus [5]", "result": 6.4, "unit": "mg/kg"}, {"measurement": "Activity", "setting": "Mus musculus [6]", "result": 0}, {"measurement": "Activity", "setting": "Mus musculus [7]", "result": "Active"}, {"measurement": "Activity", "setting": "Mus musculus [8]", "result": "Toxic"}, {"measurement": "Activity", "setting": "Mus musculus [9]", "result": "Non-toxic"}, {"measurement": "Activity", "setting": "Mus musculus [10]", "result": "Non-toxic"}, {"measurement": "Activity", "setting": "Mus musculus [11]", "result": "Non-toxic"}, {"measurement": "Activity", "setting": "Mus musculus [12]", "result": 9.8, "unit": "%"}, {"measurement": "Activity", "setting": "Mus musculus [13]", "result": "Non-toxic"}, {"measurement": "Activity", "setting": "Rattus norvegicus [14]", "result": "Active"}, {"measurement": "Activity", "setting": "Mus musculus [15]", "result": 8}, {"measurement": "Activity", "setting": "Mus musculus [16]", "result": "Non-toxic"}, {"measurement": "Activity", "setting": "Mus musculus [17]", "result": "Toxic"}, {"measurement": "PI", "setting": "Mus musculus [18]", "result": 3.2}, {"measurement": "Activity", "setting": "Rattus norvegicus [19]", "result": 50, "unit": "%"}, {"measurement": "Activity", "setting": "Mus musculus [20]", "result": 78.2, "unit": "%"}, {"measurement": "Activity", "setting": "Rattus norvegicus [21]", "result": "inactive"}, {"measurement": "PI", "setting": "Mus musculus [22]", "result": 2}, {"measurement": "Activity", "setting": "Mus musculus [23]", "result": 10}, {"measurement": "ED50", "setting": "Mus musculus [24]", "result": 57, "unit": "mg/kg"}, {"measurement": "Activity", "setting": "Rattus norvegicus [25]", "result": 75, "unit": "%"}, {"measurement": "Activity", "setting": "Mus musculus [26]", "result": 73.2, "unit": "%"}, {"measurement": "Activity", "setting": "Mus musculus [27]", "result": "Toxic"}]}]}
